In ChEMBL document CHEMBL4138318, “Discovery of 5-Cyano-6-phenylpyrimidin Derivatives Containing an Acylurea Moiety as Orally Bioavailable Reversal Agents against P-Glycoprotein-Mediated Mutidrug Resistance” (J Med Chem, 2018):
The source made the active and inactive calls. No cut-off for these calls is given here.

What was measured:
SW620/AD300 = experiment: Effect on subcellular localization of ABCB1 in human SW620/AD300 cells at 2 uM after 48 hrs by Hoechst 33258 staining-based immunofluorescence assay; assay type: functional, cell-based
Summary of the method: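 About 1×10^4 cells on coverslips incubated with compound 48 h, fixed in 4% paraformaldehyde ≥20 min, blocked 2 h in PBS with 5% BSA, anti-ABCB1 primary overnight at 4℃, Alexa Fluor 488 anti-goat secondary 2 h, nuclei stained with Hoechst 33258 20 min; imaged by laser scanning confocal microscopy.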

[1] = molecular target: T1, ATP-dependent translocase ABCB1 (Homo sapiens, UniProt P08183); experiment: Inhibition of ABCB1 in human SW620/AD300 cells assessed as potentiation of paclitaxel-induced cytotoxicity by measuring fold reduction in paclitaxel IC50 at 1 uM after 72 hrs by MTT assay; assay type: cell-based
Summary of the method: (§1)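 SW620/AD300 cells (~5×10^3/well) treated with graded paclitaxel with or without modulator (2 µM, or 0.5-2 µM in dose series; 0.1% DMSO solvent control) for 72 h; MTT (5 mg/mL stock) added 4 h, absorbance 490 nm. IC50 as mean ± SD of three independent runs; reversal fold = paclitaxel IC50 without/with modulator.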

[2] = molecular target: T1, ATP-dependent translocase ABCB1; experiment: Inhibition of ABCB1 in human SW620/AD300 cells assessed as potentiation of paclitaxel-induced cytotoxicity by measuring fold reduction in paclitaxel IC50 at 2 uM after 72 hrs by MTT assay relative to paclitaxel alone; assay type: cell-based; summary of the method: as §1
[3] = Cytotoxicity against human SW620/AD300 cells assessed as survival at 2 uM after 72 hrs by MTT assay relative to control; assay type: cell-based; details: read-out: Survival
[4] = molecular target: T1, ATP-dependent translocase ABCB1; experiment: Inhibition of ABCB1 in human SW620/AD300 cells assessed as decrease in rhodamine 123 efflux up to 4 uM preincubated for 4 hrs followed by 30 mins incubation in Rho-123 containing medium and subsequent incubation in Rho-123 free medium up to 120 mins by flow cytometry; assay type: cell-based
Summary of the method: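 Cells loaded with rhodamine 123 as in the accumulation assay (4 h compound pre-exposure, 1 µg/mL dye 30 min, 37℃), then kept in dye-free medium with or without reversal agent for 30, 60, 90 or 120 min at 37℃; intracellular fluorescence read by flow cytometry at 488/530 nm. Three independent experiments.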

[5] = Cytotoxicity against human SW620 cells assessed as survival at 2 uM after 72 hrs by MTT assay relative to control; assay type: cell-based, SW-620; details: read-out: Survival
Cytochrome P450 3A4 = Cytochrome P450 3A4 (Homo sapiens, UniProt P08684); experiment: Inhibition of recombinant human CYP3A4 up to 32 uM in presence of NADPH generating system by fluorescence assay; assay type: ADME; details: recombinant enzyme
[6] = molecular target: T1, ATP-dependent translocase ABCB1; experiment: Inhibition of ABCB1 in human SW620/AD300 cells assessed as potentiation of paclitaxel-induced cytotoxicity after 72 hrs by MTT assay; assay type: cell-based; summary of the method: as §1
[7] = molecular target: T1, ATP-dependent translocase ABCB1; experiment: Inhibition of ABCB1 in human SW620/AD300 cells assessed as potentiation of paclitaxel-induced cytotoxicity by measuring fold reduction in paclitaxel IC50 at 0.5 uM after 72 hrs by MTT assay; assay type: cell-based; summary of the method: as §1

T1 sequence (P08183 whole entry): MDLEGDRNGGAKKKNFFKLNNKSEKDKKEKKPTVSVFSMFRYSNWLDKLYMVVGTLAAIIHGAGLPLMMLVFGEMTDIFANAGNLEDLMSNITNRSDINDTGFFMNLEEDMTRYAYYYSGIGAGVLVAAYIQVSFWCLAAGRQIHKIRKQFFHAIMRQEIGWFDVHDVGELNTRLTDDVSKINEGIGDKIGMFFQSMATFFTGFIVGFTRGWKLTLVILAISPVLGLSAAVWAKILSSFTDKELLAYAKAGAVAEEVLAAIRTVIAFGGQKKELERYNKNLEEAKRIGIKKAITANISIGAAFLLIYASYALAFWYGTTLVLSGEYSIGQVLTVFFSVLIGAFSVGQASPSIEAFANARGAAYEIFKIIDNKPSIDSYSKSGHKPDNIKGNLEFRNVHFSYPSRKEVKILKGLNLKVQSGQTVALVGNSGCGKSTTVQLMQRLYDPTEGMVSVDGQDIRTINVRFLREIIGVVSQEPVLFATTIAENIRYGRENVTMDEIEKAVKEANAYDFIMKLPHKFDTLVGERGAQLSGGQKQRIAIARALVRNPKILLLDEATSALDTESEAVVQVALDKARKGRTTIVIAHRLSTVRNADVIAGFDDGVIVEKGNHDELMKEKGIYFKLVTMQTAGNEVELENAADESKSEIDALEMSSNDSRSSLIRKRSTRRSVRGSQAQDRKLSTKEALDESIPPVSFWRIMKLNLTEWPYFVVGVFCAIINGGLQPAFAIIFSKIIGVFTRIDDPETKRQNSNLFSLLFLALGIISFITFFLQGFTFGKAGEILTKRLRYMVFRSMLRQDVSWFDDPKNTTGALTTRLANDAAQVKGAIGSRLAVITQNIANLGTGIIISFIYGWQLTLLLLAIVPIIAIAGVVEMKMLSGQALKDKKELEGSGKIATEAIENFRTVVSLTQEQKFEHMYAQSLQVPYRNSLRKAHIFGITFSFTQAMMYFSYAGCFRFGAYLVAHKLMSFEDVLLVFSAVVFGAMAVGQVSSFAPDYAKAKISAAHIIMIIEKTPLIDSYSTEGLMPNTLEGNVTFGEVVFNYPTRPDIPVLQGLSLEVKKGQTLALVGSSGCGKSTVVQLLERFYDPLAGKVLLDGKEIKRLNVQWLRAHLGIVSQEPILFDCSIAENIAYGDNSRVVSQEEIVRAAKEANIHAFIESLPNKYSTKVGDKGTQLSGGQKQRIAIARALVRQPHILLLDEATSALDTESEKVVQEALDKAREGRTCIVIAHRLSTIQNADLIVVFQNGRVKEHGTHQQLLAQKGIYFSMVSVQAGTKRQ
Sequence of Cytochrome P450 3A4 (P08684 whole entry): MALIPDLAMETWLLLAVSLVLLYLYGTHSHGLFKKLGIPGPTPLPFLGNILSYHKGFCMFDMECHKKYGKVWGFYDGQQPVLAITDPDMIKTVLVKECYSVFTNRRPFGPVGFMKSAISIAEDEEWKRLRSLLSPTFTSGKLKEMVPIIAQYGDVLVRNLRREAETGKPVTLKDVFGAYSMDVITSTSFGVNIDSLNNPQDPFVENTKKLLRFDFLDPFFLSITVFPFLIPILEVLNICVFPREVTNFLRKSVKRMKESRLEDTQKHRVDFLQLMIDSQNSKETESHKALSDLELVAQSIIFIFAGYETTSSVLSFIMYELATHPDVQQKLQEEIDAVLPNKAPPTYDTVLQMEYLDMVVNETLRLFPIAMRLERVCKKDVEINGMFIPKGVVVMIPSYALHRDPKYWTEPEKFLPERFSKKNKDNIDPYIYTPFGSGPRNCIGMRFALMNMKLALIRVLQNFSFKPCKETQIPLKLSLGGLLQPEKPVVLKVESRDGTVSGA

Compound	Activity (SW620/AD300)	fold change (FC) [1]	fold change (FC) [2]	viability at 72 h, 2 µM [3] [%]	inhibition (INH) [4]	viability at 72 h, 2 µM [5] [%]	inhibition (INH) (Cytochrome P450 3A4)	inhibition (INH) [6]	fold change (FC) [7]
COc1cc(-c2nc(SCC(=O)NC(=O)Nc3ccccn3)nc(Nc3ccc(Br)cc3)c2C#N)cc(OC)c1OC	inactive	32.2	190.27	> 90	Active	> 90	Not Active	Dose-dependent effect	8.019
COc1cc(-c2nc(SCC(=O)NC(=O)Nc3ccccc3)nc(Nc3cccc(Cl)c3)c2C#N)cc(OC)c1OC	inactive	26.33	261.63	> 90	Active	> 90	Not Active	Dose-dependent effect	37.04
COc1ccc(CCN(C)CCCC(C#N)(c2ccc(OC)c(OC)c2)C(C)C)cc1OC (stereo unspecified)								Dose-dependent effect	
COc1cc(-c2nc(SCC(=O)NC(=O)Nc3ccccn3)nc(Nc3ccc(C(F)(F)F)cc3)c2C#N)cc(OC)c1OC			3.56	> 90		> 90			
CC(C)c1ccc(Nc2nc(SCc3cn(CC(=O)NC(=O)Nc4ccccn4)nn3)nc(-c3ccc(C(C)C)cc3)c2C#N)cc1			9.49	> 90		> 90			
COc1cc(-c2nc(SCC(=O)NC(=O)Nc3ccccn3)nc(Nc3ccc(Cl)cc3)c2C#N)cc(OC)c1OC			12.61	> 90		> 90			
Cc1ccccc1Nc1nc(SCc2cn(CC(=O)NC(=O)Nc3ccccn3)nn2)nc(-c2ccc(C(C)C)cc2)c1C#N			4.69	> 90		> 90			
N#Cc1c(Nc2ccccc2Cl)nc(SCC(=O)NC(=O)Nc2ccccn2)nc1-c1ccc(F)c(F)c1			14.24	> 90		> 90			
CC(C)c1ccc(-c2nc(SCc3cn(CC(=O)NC(=O)Nc4ccccn4)nn3)nc(Nc3ccc(Cl)cc3)c2C#N)cc1			1.66	> 90		> 90			
COc1cc(-c2nc(SCc3ccccc3)nc(Nc3cccc(Cl)c3)c2C#N)cc(OC)c1OC			1.05	> 90		> 90			
COc1cc(-c2nc(SCC(=O)NC(=O)Nc3ccccc3)nc(Nc3cccc([N+](=O)[O-])c3)c2C#N)cc(OC)c1OC			21.04	> 90		> 90			
COc1ccc(Nc2nc(SCc3cn(CC(=O)NC(=O)Nc4ccccn4)nn3)nc(-c3ccc(C(C)C)cc3)c2C#N)cc1			6.3	> 90		> 90			
